Compounds with a hit are over-represented: about 1.7% of the library has one in this group of screens.
Scp1 inh: inhibitors of human Scp-1 phosphatase; Recombinant Scp1, phosphopeptide, malachite green phosphate absorbance; inhibition, % at 20 µM; 340,000 compounds, 0.88% hits; AID 493091;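 active means inhibition above about 50% at 20 µM, limit read from the data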
Target sequence (Q9GZU7 76-261 limits assumed): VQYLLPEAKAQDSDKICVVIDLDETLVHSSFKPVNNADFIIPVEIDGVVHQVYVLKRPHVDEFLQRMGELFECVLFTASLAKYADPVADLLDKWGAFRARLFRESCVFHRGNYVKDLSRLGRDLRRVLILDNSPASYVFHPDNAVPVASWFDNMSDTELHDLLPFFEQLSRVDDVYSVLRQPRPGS
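assay system = SCP-1 phosphatase catalytic domain, residues 76-261 | buffer or medium = 50 mM Tris acetate pH 5.5, 0.005% Tween-20, 10 mM MgCl2 | incubation = enzyme reaction 45 min at room temperature, colour 5 min, stabilisation 30 min | signal = Phosphate-binding colour reagent, absorbance read at 630 nm | measure = % inhibition at 20 µM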
DNMT1 inh: inhibitors of human DNMT1. DNMT1 molecular beacon, Hinp1I cleavage, fluorescence. inhibition (reported as % activation of signal), % at 10 µM. 360,000 compounds, 0.83% hits. AID 588458; in the data active means inhibition above about 50%
SUMO1-SIM PPI: alters human SUMO1 binding to SIM partners. P63165. SUMO1 binding to a labelled peptide, TR-FRET, 1 h. inhibition, % at 20 µM. 360,000 compounds, 0.33% hits. AID 602429; in the data active means inhibition above about 37%
Target sequence (P63165 whole entry, looked up): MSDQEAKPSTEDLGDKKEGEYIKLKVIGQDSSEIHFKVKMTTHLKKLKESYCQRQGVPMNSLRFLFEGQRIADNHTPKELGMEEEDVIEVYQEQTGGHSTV
STEP inh: STEP (human) phosphatase inhibition; P54829; recombinant STEP, OMFP fluorogenic substrate, fluorescence; inhibition, % at 20 µM; 360,000 compounds, 0.25% hits; AID 588621;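 active means inhibition at 20 µM, scaled per plate between control wells, above about 37%, limit read from the data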
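material = STEP tyrosine phosphatase | reagent = fluorogenic phosphatase substrate OMFP at 25 µM final | doses = single compound dose of 20 µM, 1% DMSO final | schedule = 20 min reaction, room temperature, in the dark | measured by = fluorescence, 480/540 nm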
LMPTP inh: blocks human LMPTP phosphatase; P24666; recombinant LMPTP-A, OMFP fluorogenic substrate, fluorescence intensity; inhibition, % at 20 µM; 360,000 compounds, 0.22% hits;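 active means compounds that cut the enzyme signal by at least half of the control window in the single-dose screen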
Target sequence (P24666 whole entry, looked up): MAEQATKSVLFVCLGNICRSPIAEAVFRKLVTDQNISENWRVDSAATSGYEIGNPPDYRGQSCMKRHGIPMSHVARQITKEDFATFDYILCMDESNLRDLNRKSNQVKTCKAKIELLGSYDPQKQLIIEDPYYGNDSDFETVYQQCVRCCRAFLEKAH
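material = LMPTP-A | quantity = 0.625 nM enzyme | reagent = OMFP substrate, 400 µM final | buffer or medium = Bis-Tris pH 6.0, DTT, detergent | detection = endpoint fluorescence intensity from OMFP dephosphorylation | dosing = single 20 µM dose | read-out basis = % inhibition relative to no-enzyme and uninhibited control wells | control set = no-enzyme and uninhibited controls | timing = 50 min at room temperature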
DNMT1 confirm: confirmation of human DNMT1 inhibitors; AID 602385; 2,300 compounds, 8% hits; inhibition, % at 10 µM; DNMT1 molecular beacon HinP1I cleavage, fluorescence; shares compounds with DNMT1 inh;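 active means average inhibition of at least 30% in the single-concentration confirmation test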
Beacon interf: beacon fluorescence artifact counter-screen. shares compounds with DNMT1 inh. DNMT1 molecular beacon spectral interference counterscreen, fluorescence 485/520. activation (fluorescence interference), % at 10 µM. 2,300 compounds, 1% hits. AID 602387;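 active means activation of at least 30% at 10 µM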;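 further: DNMT1 catalytic domain with a HinP1I cleavage step and a FAM/dabcyl DNA beacon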
Hits are given with their value; n = inactive; x = no result shown.

SMILES	Scp1 inh	DNMT1 inh	SUMO1-SIM PPI	STEP inh	LMPTP inh	DNMT1 confirm	Beacon interf
CC(C)n1c(CNC(=O)c2ccccc2F)nnc1SCC(=O)c1ccc(F)cc1	n	n	n	n	n	x	x
COc1ccc2c(c1)C(=NNc1ccc(C(=O)O)cc1)c1cc(OC)ccc1-2	n	n	n	n	n	x	x
C(=N\n1c2ccccc2c2ccccc21)/c1ccccc1	n	n	n	n	n	x	x
Nc1ncnc2c1ncn2C1CCCC(CO)O1 (centres undefined)	n	80	n	n	n	n	n
COc1cc2c(cc1OC)/C(=C/C(=O)c1cccc([N+](=O)[O-])c1)NCC2	n	n	n	n	n	x	x
CCOc1cc2[nH]c(=O)n(CCCCC(=O)NC3CCCCCC3)c(=O)c2cc1OCC	n	n	n	n	n	x	x
Cc1ccc(/C=C/C(=O)NCCc2cccc(Cl)c2)o1	n	n	n	n	n	x	x
O=[N+]([O-])c1cc(CN2CCN(c3cccc(C(F)(F)F)c3)CC2)c2cccnc2c1O	n	x	x	x	x	x	x
Nc1c(C(=O)NCc2ccccc2)nnn1Cc1ccc(F)cc1	n	50	n	n	n	n	n
O=C(Nc1ccc(N2CCCC2)cc1)c1ccc([N+](=O)[O-])cc1Cl	n	74.2	n	n	n	n	n
C[C@H]1CCCCO[C@H](CN(C)Cc2ccccc2)[C@@H](C)CN([C@@H](C)CO)C(=O)c2cc(NC(=O)CCC(F)(F)F)ccc2O1	x	65	n	n	n	n	n
O=C(NCc1ccco1)c1nc2nc(-c3cccs3)cc(C(F)(F)F)n2n1	n	56	n	n	n	n	n
CSCCC(NC(=O)c1ccccc1Br)C(=O)NCC(c1ccco1)N1CCCCC1 (centres undefined)	n	n	n	n	n	x	x
Cc1ccccc1C(=O)Nc1ccc2c(C#N)c3nc4ccccc4nc3n2c1	93.5	66.3	n	n	n	n	n
O=C(Nc1ccccn1)c1ccc(Br)s1	n	n	n	n	n	x	x
O=C(COC(=O)/C=C/c1ccccc1[N+](=O)[O-])NC1CC1	n	50	n	n	n	n	n
O=C(NCc1ccccc1C(F)(F)F)c1cccc2c1C(=O)c1ccc(N3CCOCC3)cc1S2(=O)=O	n	62	n	n	n	n	n
O=C1CCCN1CCCNS(=O)(=O)c1ccccc1	n	n	n	n	n	x	x
CC(C)CCNC(=O)c1cc(-c2ccco2)nc2ccccc12	n	n	n	n	n	x	x
Clc1ccc(-c2nnc3sc(-c4ccc(Br)o4)nn23)cc1	n	112.5	n	n	n	60.5	47.8
CCOc1ccc(Cl)cc1-c1cc(C(=O)NC2CCCCC2)[nH]n1	x	74.3	n	n	n	n	n
CN(C)C1CCCCC=CC(=O)NC1 (centres undefined)	x	52	n	n	n	n	n
O=C(N/N=C/c1ccc([N+](=O)[O-])cc1)c1cc(-c2ccc3c(c2)OCO3)n[nH]1	n	50	n	n	n	n	n
O=C(Nc1ccc(Cl)cc1)Nc1cccnc1	n	n	n	n	n	x	x
Cc1cc(NC(=O)CSc2nnc3ccc(-c4ccc(F)cc4)nn23)no1	n	n	n	n	n	x	x
SMILES	Scp1 inh	DNMT1 inh	SUMO1-SIM PPI	STEP inh	LMPTP inh	DNMT1 confirm	Beacon interf
O=C(CN1C(=O)c2ccccc2C1=O)Nc1ccc(-c2nc3ccccc3o2)cc1	n	78	n	n	n	n	n
O=C(c1ccccc1)C1OC1C(=O)c1ccccc1 (centres undefined)	n	50	n	n	n	n	n
Cc1ccc(C)c(N(Cc2cc3ccc(C)cc3[nH]c2=O)C(=O)c2ccco2)c1	n	142	n	n	n	n	n
O=C(NNC(=O)C1CCCCC1)c1ccco1	n	n	n	n	n	x	x
O=C(N/N=C/c1ccco1)c1cccc(S(=O)(=O)Nc2ccccc2Cl)c1	n	56	n	n	n	n	n
CCCc1c(C(=O)N/N=C/C=C/c2ccccc2)nnn1-c1nonc1N	x	51.1	n	n	n	n	n
CC1(C(=O)NS(=O)(=O)C2CC2)CCCN(C(=O)c2cccc(Cl)c2)C1 (centres undefined)	x	65	n	n	n	n	n
CCCCc1c(O)c2ccccc2n(CCCC)c1=O	n	n	n	n	n	x	x
COc1cc(NC(=O)COC(=O)Cc2ccsc2)cc(OC)c1	n	n	n	n	n	x	x
N#CCCN(C(=O)CSc1nnc(-c2ccncc2)n1C1CC1)c1ccccc1	n	n	n	n	n	x	x
CCc1ccc2c(c1)c1nc(C)sc1n2CC	n	51	n	n	n	n	n
Cc1cc(C)cc(NC(=O)c2ccc(NC(=O)c3ccco3)cc2)c1	n	n	n	n	n	x	x
Cc1cc(C)cc(NC(=O)Cn2nnc(C(=O)NCCc3ccccc3)c2N)c1	n	67	n	n	n	n	n
Nn1cnc2c(c1=O)C1(CCCCC1)Cc1ccccc1-2	n	n	n	n	n	x	x
Cc1csc2ncc(C(=O)Nc3cccc(C(F)(F)F)c3)c(=O)n12	n	68.0	n	n	n	n	n
O=[N+]([O-])c1cc(/C=N/n2c(-c3ccncc3)n[nH]c2=S)ccc1Cl	n	55	n	n	n	n	n
CC(/C=N\NC(=O)c1cc(C)oc1C)=C\c1ccccc1	n	72.0	n	n	n	n	n
COc1ccc(NS(=O)(=O)c2cccc(C(=O)NNC(=O)c3ccc(O)c(Cl)c3)c2)cc1	n	n	n	n	n	x	x
CSc1ccccc1NC(=O)c1cc(-c2cccnc2)nc2ccc(Br)cc12	n	56.0	n	n	n	n	n
Cc1ccc(S(=O)(=O)N2C[C@H]3[C@H]4C(=O)N(c5ccccc5)C(=O)[C@H]4CC(=O)[C@H]3[C@@H]2c2ccccc2F)cc1	x	n	n	n	n	x	x
CCOc1nc(NC(=O)NC(=O)c2ccccc2)nc(-c2ccccc2)n1	n	73.5	n	n	n	n	n
Cc1ccc(O)c(-c2cc(C(=O)Nc3ccc(S(=O)(=O)N4CC(C)OC(C)C4)cc3)[nH]n2)c1 (centres undefined)	n	n	n	n	n	x	x
COc1ccc(CCn2c(O)cc3nn(-c4nc5ccccc5s4)c(=O)c-3c2C)cc1	62	79	n	n	53	n	44
